Data: ChEMBL document CHEMBL1144476, “Phenolic hydrazones are potent inhibitors of macrophage migration inhibitory factor proinflammatory activity and survival improving agents in sepsis” (J Med Chem, 2007)

What was measured:
[1] = target: T1, Macrophage migration inhibitory factor (Homo sapiens, UniProt P14174); assay: Inhibition of MIF tautomerase activity by spectrophotometric assay
T1 sequence (P14174 whole entry): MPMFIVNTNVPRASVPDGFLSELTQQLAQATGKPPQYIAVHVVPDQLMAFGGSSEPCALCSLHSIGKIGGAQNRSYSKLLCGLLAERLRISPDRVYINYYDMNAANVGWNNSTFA

Mus musculus [2] = organism: Mus musculus; assay: Inhibition of LPS-induced TNFalpha release in […] macrophages after 16 hrs; format: functional
How it was run: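 […] macrophages (10⁵ cells) given compound at 0.01–100 μM 30 min before LPS stimulation; 16 h incubation, then TNF measured in culture supernatants by ELISA. Mean ± S.D, n=3.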

Mus musculus [3] = assay: Survival of CLP-induced BALB/c mouse at 4 mg/kg, ip after 3 days; format: functional; conditions: 72 h, route intraperitoneal
How it was run: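 Male Balb/C mice (~8 weeks) given cecal ligation with a single 22G puncture under ketamine/xylazine anaesthesia. Subcutaneous antibiotic and saline resuscitation were given right after surgery. Dosing was 4 mg/kg intraperitoneally in 20% DMSO/80% saline, started 24 h post-CLP and repeated twice daily on days 2 and 3. The vehicle group was handled the same way. Survival was scored with n=13 per group.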

Compound	IC50 [1] [µM]	Activity (Mus musculus [2])	survival at 4 mg/kg (Mus musculus [3]) [%]
CCOC(=O)N/N=C/c1ccc(O)cc1	43		
Oc1ccc(/C=N/Nc2ccccc2)cc1	2.6		
COc1ccc(COC(=O)N/N=C/c2ccc(O)cc2)cc1	8		
COC(=O)N/N=C/c1ccc(O)cc1	55		
COc1ccc(N/N=C/c2ccc(O)c(Br)c2)cc1	0.33		
N/N=C/c1ccc(O)cc1	> 500		
COc1ccc(N/N=C/c2ccc(O)cc2)cc1	0.48		
CC(C)(C)OC(=O)N/N=C/c1ccc(O)cc1	5.5		
O=C(N/N=C/c1ccc(O)cc1)OCc1ccccc1	10		
COc1ccc(N/N=C/c2ccc(O)c(F)c2)cc1	0.13	Dose-dependent effect	65
CN/N=C/c1ccc(O)cc1	43		
COc1ccc(N/N=C/c2ccc(O)c(Cl)c2)cc1	0.22		
CN(/N=C/c1ccc(O)cc1)c1ccccc1	300		
